In ChEMBL document CHEMBL2429818, “Recognition of HIV-TAR RNA using neomycin-benzimidazole conjugates” (Bioorg Med Chem Lett, 2013):
pIC50: −log10 of the molar value. Calls of active or inactive are those of the source. No cut-off for these calls is given here.

Key:
[1] = test system: Nucleic Acid; assay: Thermal stabilization of HIV TAR RNA assessed as change in melting temperature at 1:1 ligand to RNA ratio by UV-vis spectrophotometric analysis; format: nucleic-acid assay; settings: Human immunodeficiency virus
[2] = target: Nucleic Acid; assay: Displacement of fluorescein and rhodamine-labeled TAT peptide from HIV TAR RNA by FRET assay; format: nucleic-acid assay, Human immunodeficiency virus
Procedure, shortened: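 Tat peptide carrying fluorescein/rhodamine FRET pair mixed 1:1 with TAR RNA (100 nM each) in 50 mM Tris, 20 mM KCl, pH 7.4. Complex titrated with ligand until fluorescence stopped changing; displacement read as loss of fluorescein emission. Isotherm fitted to a dose-response curve to give IC50, the level displacing 50% of bound peptide.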

[3] = target: Nucleic Acid; assay: Displacement of ethidium bromide from HIV TAR RNA by fluorescent intercalator displacement assay; format: nucleic-acid assay, Human immunodeficiency virus
Procedure, shortened: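 TAR RNA prebound with ethidium bromide, then titrated successively with ligand to displace the intercalator. The resulting binding isotherm was analysed for DC50, the ligand concentration displacing 50% of bound dye.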

[4] = test system: Nucleic Acid; assay: Binding affinity to HIV TAR RNA at 1.6 equiv after 5 mins by circular dichroism analysis; format: nucleic-acid assay; settings: Human immunodeficiency virus
Procedure, shortened: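 TAR RNA titrated serially with ligand in small increments; after each addition the complex was stirred and equilibrated 5 min before recording the CD spectrum (average of three scans). Buffer 10 mM sodium cacodylate, 0.5 mM EDTA, 100 mM KCl, pH 6.8, at 20 °C.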

[5] = Displacement of fluorescein-labeled REV peptide from HIV RRE RNA after 1 hr by fluorescence polarization assay; design: species or system Human immunodeficiency virus

| ΔTm [1] | pIC50 [2] | DC50 [3] | Activity [4] | pIC50 [5] | SMILES |
| --- | --- | --- | --- | --- | --- |
| 5.4 °C | 6.02 | 0.081 µM |  |  | CN1CCN(c2ccc3nc(-c4ccc(OCCn5cc(CCCCCCc6cn(C[C@H]7O[C@@H](O[C@@H]8[C@@H](O)[C@H](N)C[C@H](N)[C@H]8O[C@H]8O[C@H](CN)[C@@H](O)[C@H](O)[C@H]8N)[C@H](O)[C@@H]7O[C@H]7O[C@@H](CN)[C@@H](O)[C@H](O)[C@H]7N)nn6)nn5)cc4)[nH]c3c2)CC1 |
| 2.1 °C | 6.07 | 0.15 µM |  |  | CN1CCN(c2ccc3nc(-c4ccc(OCc5cn(CCCCCn6cc(CCCCc7cn(C[C@H]8O[C@@H](O[C@@H]9[C@@H](O)[C@H](N)C[C@H](N)[C@H]9O[C@H]9O[C@H](CN)[C@@H](O)[C@H](O)[C@H]9N)[C@H](O)[C@@H]8O[C@H]8O[C@@H](CN)[C@@H](O)[C@H](O)[C@H]8N)nn7)nn6)nn5)cc4)[nH]c3c2)CC1 |
| 3 °C | 5.89 | 0.078 µM |  |  | CN1CCN(c2ccc3nc(-c4ccc(OCCn5cc(COCc6cn(C[C@H]7O[C@@H](O[C@@H]8[C@@H](O)[C@H](N)C[C@H](N)[C@H]8O[C@H]8O[C@H](CN)[C@@H](O)[C@H](O)[C@H]8N)[C@H](O)[C@@H]7O[C@H]7O[C@@H](CN)[C@@H](O)[C@H](O)[C@H]7N)nn6)nn5)cc4)[nH]c3c2)CC1 |
| 4 °C | 5.86 | 0.18 µM |  |  | CN1CCN(c2ccc3nc(-c4ccc(OCc5cn(CCCCCCCCCCn6cc(CCCCc7cn(C[C@H]8O[C@@H](O[C@@H]9[C@@H](O)[C@H](N)C[C@H](N)[C@H]9O[C@H]9O[C@H](CN)[C@@H](O)[C@H](O)[C@H]9N)[C@H](O)[C@@H]8O[C@H]8O[C@@H](CN)[C@@H](O)[C@H](O)[C@H]8N)nn7)nn6)nn5)cc4)[nH]c3c2)CC1 |
| 5.6 °C | 6.57 | 0.033 µM | Active | 6.11 | CN1CCN(c2ccc3nc(-c4ccc(OCc5cn(C[C@H]6O[C@@H](O[C@@H]7[C@@H](O)[C@H](N)C[C@H](N)[C@H]7O[C@H]7O[C@H](CN)[C@@H](O)[C@H](O)[C@H]7N)[C@H](O)[C@@H]6O[C@H]6O[C@@H](CN)[C@@H](O)[C@H](O)[C@H]6N)nn5)cc4)[nH]c3c2)CC1 |
| 1 °C |  |  |  |  | C#CCOc1ccc(-c2nc3ccc(N4CCN(C)CC4)cc3[nH]2)cc1 |
| 2.5 °C | 6.39 | 0.184 µM |  |  | CN1CCN(c2ccc3nc(-c4ccc(OCc5cn(Cn6cc(CCCCc7cn(C[C@H]8O[C@@H](O[C@@H]9[C@@H](O)[C@H](N)C[C@H](N)[C@H]9O[C@H]9O[C@H](CN)[C@@H](O)[C@H](O)[C@H]9N)[C@H](O)[C@@H]8O[C@H]8O[C@@H](CN)[C@@H](O)[C@H](O)[C@H]8N)nn7)nn6)nn5)cc4)[nH]c3c2)CC1 |
| 3.4 °C | 6.47 | 0.083 µM |  |  | CN1CCN(c2ccc3nc(-c4ccc(OCCn5cc(CCc6cn(C[C@H]7O[C@@H](O[C@@H]8[C@@H](O)[C@H](N)C[C@H](N)[C@H]8O[C@H]8O[C@H](CN)[C@@H](O)[C@H](O)[C@H]8N)[C@H](O)[C@@H]7O[C@H]7O[C@@H](CN)[C@@H](O)[C@H](O)[C@H]7N)nn6)nn5)cc4)[nH]c3c2)CC1 |
| 4.1 °C | 6.29 | 0.14 µM |  |  | CN1CCN(c2ccc3nc(-c4ccc(OCCn5cc(CCCc6cn(C[C@H]7O[C@@H](O[C@@H]8[C@@H](O)[C@H](N)C[C@H](N)[C@H]8O[C@H]8O[C@H](CN)[C@@H](O)[C@H](O)[C@H]8N)[C@H](O)[C@@H]7O[C@H]7O[C@@H](CN)[C@@H](O)[C@H](O)[C@H]7N)nn6)nn5)cc4)[nH]c3c2)CC1 |
| 2 °C | 5.83 |  |  |  | NC[C@@H]1O[C@H](O[C@H]2[C@@H](O)[C@H](O[C@@H]3[C@@H](O)[C@H](N)C[C@H](N)[C@H]3O[C@H]3O[C@H](CN)[C@@H](O)[C@H](O)[C@H]3N)O[C@@H]2CO)[C@H](N)[C@@H](O)[C@@H]1O [FRAMYCETIN] |
| 3.8 °C | 5.86 | 0.2 µM |  |  | CN1CCN(c2ccc3nc(-c4ccc(OCc5cn(CCCCCCn6cc(CCCCc7cn(C[C@H]8O[C@@H](O[C@@H]9[C@@H](O)[C@H](N)C[C@H](N)[C@H]9O[C@H]9O[C@H](CN)[C@@H](O)[C@H](O)[C@H]9N)[C@H](O)[C@@H]8O[C@H]8O[C@@H](CN)[C@@H](O)[C@H](O)[C@H]8N)nn7)nn6)nn5)cc4)[nH]c3c2)CC1 |
| 3 °C | 6.42 | 0.18 µM |  |  | CN1CCN(c2ccc3nc(-c4ccc(OCCn5cc(-c6ccc(-c7cn(C[C@H]8O[C@@H](O[C@@H]9[C@@H](O)[C@H](N)C[C@H](N)[C@H]9O[C@H]9O[C@H](CN)[C@@H](O)[C@H](O)[C@H]9N)[C@H](O)[C@@H]8O[C@H]8O[C@@H](CN)[C@@H](O)[C@H](O)[C@H]8N)nn7)cc6)nn5)cc4)[nH]c3c2)CC1 |
